How the values were obtained:
Type in all cases: cell-based
[1] = biological target: T1, Sodium- and chloride-dependent GABA transporter 2 (Homo sapiens, UniProt Q9NSD5); experiment: Inhibition of human GAT2 expresses in tsA201 cells assessed as reduction in [3H]GABA uptake after 3 mins by scintillation counting method
T1 sequence (Q9NSD5 whole entry): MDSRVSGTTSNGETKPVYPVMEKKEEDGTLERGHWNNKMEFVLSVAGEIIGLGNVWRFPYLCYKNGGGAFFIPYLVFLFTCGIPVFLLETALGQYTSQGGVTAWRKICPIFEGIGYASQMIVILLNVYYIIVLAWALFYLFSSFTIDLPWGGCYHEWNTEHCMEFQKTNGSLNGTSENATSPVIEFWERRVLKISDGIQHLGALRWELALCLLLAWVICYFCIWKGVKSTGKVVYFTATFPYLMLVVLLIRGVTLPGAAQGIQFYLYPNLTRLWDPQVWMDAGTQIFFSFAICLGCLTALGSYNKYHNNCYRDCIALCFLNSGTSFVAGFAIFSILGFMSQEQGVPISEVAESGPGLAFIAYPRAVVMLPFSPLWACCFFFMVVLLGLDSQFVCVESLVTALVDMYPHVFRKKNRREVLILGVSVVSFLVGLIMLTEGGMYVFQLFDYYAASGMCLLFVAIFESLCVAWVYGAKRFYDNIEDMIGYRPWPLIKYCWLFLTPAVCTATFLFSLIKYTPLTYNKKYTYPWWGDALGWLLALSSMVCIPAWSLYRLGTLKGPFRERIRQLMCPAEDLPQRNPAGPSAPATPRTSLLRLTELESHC
Summary of the method: (§1)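 Wild-type human GAT transiently expressed in tsA201 cells via pcDNA5/FRT and PolyFect. Uptake of 30 nM [3H]GABA was run for 3 min at 37 °C in HBSS/20 mM HEPES with 1 mM CaCl2 and 1 mM MgCl2, pH 7.4, across a range of test concentrations. Ice-cold washes were followed by scintillation counting. IC50 was obtained by sigmoidal variable-slope fitting, reported as mean pIC50 ± S.E.M.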

[2] = biological target: Sodium- and chloride-dependent GABA transporter 1 (Homo sapiens, UniProt P30531)
Chain of Sodium- and chloride-dependent GABA transporter 1 (P30531 whole entry): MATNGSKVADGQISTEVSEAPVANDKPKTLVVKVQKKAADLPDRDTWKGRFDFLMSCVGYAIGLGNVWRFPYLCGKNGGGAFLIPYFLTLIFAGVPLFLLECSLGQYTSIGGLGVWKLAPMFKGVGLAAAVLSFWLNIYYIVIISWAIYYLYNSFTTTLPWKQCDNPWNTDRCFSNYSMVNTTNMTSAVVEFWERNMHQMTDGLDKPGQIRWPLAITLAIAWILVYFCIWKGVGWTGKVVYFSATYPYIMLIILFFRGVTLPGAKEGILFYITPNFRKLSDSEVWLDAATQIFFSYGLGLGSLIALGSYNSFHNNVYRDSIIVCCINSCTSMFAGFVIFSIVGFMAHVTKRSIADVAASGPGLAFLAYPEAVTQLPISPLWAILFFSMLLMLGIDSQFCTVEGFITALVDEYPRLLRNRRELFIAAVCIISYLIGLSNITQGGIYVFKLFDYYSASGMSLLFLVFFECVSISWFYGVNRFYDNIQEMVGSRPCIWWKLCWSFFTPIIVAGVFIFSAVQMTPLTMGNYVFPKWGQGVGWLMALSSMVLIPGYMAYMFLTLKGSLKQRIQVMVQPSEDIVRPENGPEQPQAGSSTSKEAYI

[3] = biological target: T2, Sodium- and chloride-dependent betaine transporter (Homo sapiens, UniProt P48065); experiment: Inhibition of human BGT1 expresses in tsA201 cells assessed as reduction in [3H]GABA uptake after 3 mins by scintillation counting method
T2 sequence (P48065 whole entry): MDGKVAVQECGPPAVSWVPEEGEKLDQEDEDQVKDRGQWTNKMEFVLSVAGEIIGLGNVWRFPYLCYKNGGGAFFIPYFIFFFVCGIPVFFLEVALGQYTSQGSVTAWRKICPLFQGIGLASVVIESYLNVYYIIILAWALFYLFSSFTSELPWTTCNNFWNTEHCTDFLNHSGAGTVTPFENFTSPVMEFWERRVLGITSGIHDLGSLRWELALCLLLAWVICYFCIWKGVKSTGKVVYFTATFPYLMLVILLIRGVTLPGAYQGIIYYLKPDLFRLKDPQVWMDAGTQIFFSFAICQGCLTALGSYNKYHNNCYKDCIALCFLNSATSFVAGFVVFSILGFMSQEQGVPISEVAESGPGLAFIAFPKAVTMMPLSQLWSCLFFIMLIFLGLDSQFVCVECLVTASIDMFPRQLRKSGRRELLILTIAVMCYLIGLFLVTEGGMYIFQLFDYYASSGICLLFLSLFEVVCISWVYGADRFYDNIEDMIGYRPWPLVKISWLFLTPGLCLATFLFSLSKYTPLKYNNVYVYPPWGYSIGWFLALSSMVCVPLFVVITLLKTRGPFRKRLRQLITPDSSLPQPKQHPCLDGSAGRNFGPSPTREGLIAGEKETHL
Summary of the method: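 tsA201 cells transiently transfected with wild-type or mutant human BGT1 (PolyFect) were plated about 24 h before assay. Three ice-cold washes followed, then scintillation counting.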

[4] = biological target: T3, Sodium- and chloride-dependent GABA transporter 3 (Homo sapiens, UniProt P48066); experiment: Inhibition of human GAT3 expresses in tsA201 cells assessed as reduction in [3H]GABA uptake after 3 mins by scintillation counting method; summary of the method: as §1
T3 sequence (P48066 whole entry): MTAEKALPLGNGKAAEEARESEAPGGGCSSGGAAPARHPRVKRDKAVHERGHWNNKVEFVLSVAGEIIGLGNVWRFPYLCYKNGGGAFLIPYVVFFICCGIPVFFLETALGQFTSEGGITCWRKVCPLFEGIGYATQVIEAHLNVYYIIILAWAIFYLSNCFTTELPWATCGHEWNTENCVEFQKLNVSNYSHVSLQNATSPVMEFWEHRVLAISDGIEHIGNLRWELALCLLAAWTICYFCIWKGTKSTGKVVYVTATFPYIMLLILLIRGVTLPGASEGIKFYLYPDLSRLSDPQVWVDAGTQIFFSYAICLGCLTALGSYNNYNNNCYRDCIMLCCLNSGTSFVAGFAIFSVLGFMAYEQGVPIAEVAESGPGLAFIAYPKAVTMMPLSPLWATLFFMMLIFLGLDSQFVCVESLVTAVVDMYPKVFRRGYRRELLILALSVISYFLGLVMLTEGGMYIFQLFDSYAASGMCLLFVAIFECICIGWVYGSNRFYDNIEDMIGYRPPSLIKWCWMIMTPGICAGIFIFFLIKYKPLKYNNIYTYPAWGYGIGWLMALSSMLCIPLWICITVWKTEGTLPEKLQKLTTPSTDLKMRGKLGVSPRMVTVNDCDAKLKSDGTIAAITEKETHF

| SMILES | IC50 [1] [µM] | IC50 [2] [µM] | IC50 [3] [µM] | IC50 [4] [µM] | IC50 ([1]; read-out: IC50) [µM] | IC50 ([2]; read-out: IC50) [µM] | IC50 ([3]; read-out: IC50) [µM] | IC50 ([4]; read-out: IC50) [µM] |
| --- | --- | --- | --- | --- | --- | --- | --- | --- |
| O=C(NC1CCN(Cc2ccccc2)CC1)c1ccc2c(c1)OCO2 | 63 | > 100 | 42 | > 100 |  |  |  |  |
| O=C(NC1CCNCC1)c1ccc(Cl)cc1Cl |  |  |  |  | > 1000 | > 1000 | > 1000 | > 1000 |
| O=C(NC1CCN(Cc2ccc(I)cc2)CC1)c1ccc(Cl)cc1Cl |  |  |  |  | > 100 | > 100 | > 100 | > 100 |
| N#Cc1ccc(CN2CCC(NC(=O)c3ccc(Cl)cc3Cl)CC2)cc1 |  |  |  |  | > 50 | > 50 | > 50 | > 50 |
| CC(C)(C)OC(=O)CN1CCC(NC(=O)c2ccc(Cl)cc2Cl)CC1 |  |  |  |  | > 1000 | > 1000 | > 1000 | > 1000 |
| N#CCCCN1CCC(NC(=O)c2ccc(Cl)cc2Cl)CC1 |  |  |  |  | > 1000 | > 1000 | > 1000 | > 1000 |
| COc1cccc(C(=O)NC2CCN(Cc3ccccc3)CC2)c1OC |  |  |  |  | > 500 | > 500 | 91 | > 500 |
| O=C(CN1CCC(NC(=O)c2ccc(Cl)cc2Cl)CC1)c1ccccc1 |  |  |  |  | > 100 | > 100 | > 100 | > 100 |
| O=C(O)CN1CCC(NC(=O)c2ccc(Cl)cc2Cl)CC1 |  |  |  |  | > 1000 | > 1000 | > 1000 | > 1000 |
| CN1CCC(NC(=O)c2ccc(Cl)cc2Cl)CC1 |  |  |  |  | > 1000 | > 1000 | > 1000 | > 1000 |
| CC(C)C(=O)NC1CCN(Cc2ccccc2)CC1 |  |  |  |  | > 1000 | > 1000 | > 1000 | > 1000 |
| O=C(NC1CCN(Cc2ccccc2[N+](=O)[O-])CC1)c1ccc(Cl)cc1Cl |  |  |  |  | > 100 | > 100 | > 100 | > 100 |
| O=C(NC1CCN(Cc2ccccc2)CC1)c1ccccc1 |  |  |  |  | > 1000 | > 1000 | 290 | > 1000 |
| O=C(NC1CCN(Cc2cccnc2)CC1)c1ccc(Cl)cc1Cl |  |  |  |  | > 1000 | > 1000 | > 1000 | > 1000 |
| CCCN1CCC(NC(=O)c2ccc(Cl)cc2Cl)CC1 |  |  |  |  | > 1000 | > 1000 | > 1000 | > 1000 |
| O=C(NC1CCN(Cc2ccccc2)CC1)c1cccc(C(F)(F)F)c1 |  |  |  |  | > 500 | > 500 | 170 | > 500 |
| O=C(NC1CCN(Cc2ccc([N+](=O)[O-])cc2)CC1)c1ccc(Cl)cc1Cl |  |  |  |  | > 100 | > 100 | > 100 | > 100 |
| CCOc1ccccc1C(=O)NC1CCN(Cc2ccccc2)CC1 |  |  |  |  | > 500 | > 500 | 180 | > 500 |
| CCN1CCC(NC(=O)c2ccc(Cl)cc2Cl)CC1 |  |  |  |  | > 1000 | > 1000 | > 1000 | > 1000 |
| O=C(NC1CCN(Cc2ccncc2)CC1)c1ccc(Cl)cc1Cl |  |  |  |  | > 1000 | > 1000 | > 1000 | > 1000 |
| COC(=O)c1ccc(CN2CCC(NC(=O)c3ccc(Cl)cc3Cl)CC2)cc1 |  |  |  |  | > 100 | > 100 | > 100 | > 100 |
| O=C(NC1CCN(C/C=C/c2ccccc2)CC1)c1ccc(Cl)cc1Cl |  |  |  |  | > 100 | > 100 | > 100 | > 100 |
| O=C(NC1CCN(Cc2ccccc2)CC1)c1ccc(F)cc1 |  |  |  |  | > 300 | > 300 | 100 | > 300 |
| N#Cc1ccccc1CN1CCC(NC(=O)c2ccc(Cl)cc2Cl)CC1 |  |  |  |  | > 50 | > 50 | > 50 | > 50 |
| O=C(NC1CCN(Cc2ccccc2)CC1)c1ccc2ccccc2c1 | 23 | > 100 | 15 | > 100 |  |  |  |  |
| O=C(NC1CCN(Cc2ccc3ccccc3n2)CC1)c1ccc(Cl)cc1Cl |  |  |  |  | > 50 | > 50 | > 50 | > 50 |
| O=C(NC1CCN(Cc2ccccn2)CC1)c1ccc(Cl)cc1Cl |  |  |  |  | > 1000 | > 1000 | > 1000 | > 1000 |
| O=C(NC1CCN(Cc2ccc3ccccc3c2)CC1)c1ccc(Cl)cc1Cl |  |  |  |  | > 50 | > 50 | > 50 | > 50 |
| C#CCN1CCC(NC(=O)c2ccc(Cl)cc2Cl)CC1 |  |  |  |  | > 1000 | > 1000 | > 1000 | > 1000 |
| CCOP(=O)(CCCN1CCC(NC(=O)c2ccc(Cl)cc2Cl)CC1)OCC |  |  |  |  | > 1000 | > 1000 | > 1000 | > 1000 |
